Source: ChEMBL document CHEMBL3425469, “Discovery of imidazo[2,1-b]thiazole HCV NS4B inhibitors exhibiting synergistic effect with other direct-acting antiviral agents” (J Med Chem, 2015)

How the values were obtained:
Hepatitis C virus [1] = test: Antiviral activity against Hepatitis C virus genotype 1b Con 1 infected in human HuH7 cells at 160 nM after 72 hrs by luciferase assay in presence of 0.16 nM daclatasvir; assay type: functional, Hepacivirus hominis, Huh-7
Procedure, shortened: (§1)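 Stable Con1 GT1b bicistronic luciferase replicon in Huh-7 cells, 8000 cells/well. Test compound and a marketed DAA or clemizole added alone or together at varied concentrations, 0.5% DMSO final. 72 h at 37°C, then luciferase read with Bright-Glo. Inhibition expressed as % of untreated control, with cytotoxicity run in parallel. CI and DRI derived by the Chou–Talalay median-effect method.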

Hepatitis C virus [2] = test: Antiviral activity against Hepatitis C virus genotype 1b Con 1 infected in human HuH7 cells at 40 nM after 72 hrs by luciferase assay in presence of 15 uM clemizole; assay type: functional, Hepacivirus hominis, Huh-7
Procedure, shortened: (§2)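 Huh-7 cells stably carrying a GT1b Con1 bicistronic luciferase replicon, seeded at 8000 cells/well. The test compound and the partner DAA are dosed orthogonally at various concentrations, final 0.5% DMSO, then incubated 72 h at 37°C. Bright-Glo luciferase read-out gives replicon inhibition as % of untreated control. Cytotoxicity is checked in parallel by CellTiter-Fluor. CI and DRI are derived by the Chou–Talalay median-effect method.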

Hepatitis C virus [3] = test: Antiviral activity against Hepatitis C virus genotype 1b Con 1 infected in human HuH7 cells at 40 nM after 72 hrs by luciferase assay in presence of 12.5 uM clemizole; assay type: functional, Hepacivirus hominis, Huh-7; procedure, shortened: as §2
Hepatitis C virus [4] = test: Antiviral activity against Hepatitis C virus genotype 1b Con 1 infected in human HuH7 cells at 10 nM after 72 hrs by luciferase assay in presence of 120 nM sofobuvir; assay type: functional, Hepacivirus hominis, Huh-7; procedure, shortened: as §1
Hepatitis C virus [5] = test: Antiviral activity against Hepatitis C virus genotype 1b Con 1 infected in human HuH7 cells at 2.5 nM after 72 hrs by luciferase assay in presence of 0.16 nM daclatasvir; assay type: functional, Hepacivirus hominis, Huh-7; procedure, shortened: as §1
Hepatitis C virus [6] = test: Antiviral activity against Hepatitis C virus genotype 1b Con 1 infected in human HuH7 cells at 2.5 nM after 72 hrs by luciferase assay in presence of 15 uM clemizole; assay type: functional, Hepacivirus hominis, Huh-7; procedure, shortened: as §1
Hepatitis C virus [7] = test: Antiviral activity against Hepatitis C virus genotype 1b harboring Y448H NS5B (palm) mutation transfected in human HuH7 cells after 72 hrs by luciferase assay; assay type: functional, cell-based, Hepacivirus hominis; settings: Huh-7, 72 h
Procedure, shortened: (§3)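 Huh-7 cells were transiently electroporated with genotype 1b replicon RNA carrying the specified mutation and plated at 10000 cells/well. Compounds were added at 0.5% DMSO final for 72 h at 37°C. Read-out was Bright-Glo luciferase. EC50 is the mean of two independent runs within 2-fold of each other. A reference drug EC50 was measured alongside each mutant replicon to validate it.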

Hepatitis C virus [8] = test: Antiviral activity against Hepatitis C virus genotype 1b Con 1 infected in human HuH7 cells at 40 nM after 72 hrs by luciferase assay in presence of 3 nM simeprevir; assay type: functional, Hepacivirus hominis, Huh-7; procedure, shortened: as §2
Hepatitis C virus [9] = test: Antiviral activity against Hepatitis C virus genotype 1b Con 1 infected in human HuH7 cells at 20 nM after 72 hrs by luciferase assay in presence of 60 nM sofobuvir; assay type: functional, Hepacivirus hominis, Huh-7; procedure, shortened: as §2
Hepatitis C virus [10] = test: Antiviral activity against Hepatitis C virus genotype 1b Con 1 infected in human HuH7 cells at 20 nM after 72 hrs by luciferase assay in presence of 7.5 uM clemizole; assay type: functional, Hepacivirus hominis, Huh-7; procedure, shortened: as §2
Hepatitis C virus [11] = test: Antiviral activity against Hepatitis C virus genotype 1b Con 1 infected in human HuH7 cells at 10 nM after 72 hrs by luciferase assay in presence of 10 uM clemizole; assay type: functional, Hepacivirus hominis, Huh-7; procedure, shortened: as §1
Hepatitis C virus [12] = test: Antiviral activity against Hepatitis C virus genotype 1b Con 1 infected in human HuH7 cells at 10 nM after 72 hrs by luciferase assay in presence of 12.5 uM clemizole; assay type: functional, Hepacivirus hominis, Huh-7; procedure, shortened: as §1
Hepatitis C virus [13] = test: Antiviral activity against Hepatitis C virus genotype 1b Con 1 infected in human HuH7 cells at 5 nM after 72 hrs by luciferase assay in presence of 3 nM simeprevir; assay type: functional, Hepacivirus hominis, Huh-7; procedure, shortened: as §2
Hepatitis C virus [14] = test: Antiviral activity against Hepatitis C virus genotype 1b Con 1 infected in human HuH7 cells at 40 nM after 72 hrs by luciferase assay in presence of 140 nM sofobuvir; assay type: functional, Hepacivirus hominis, Huh-7; procedure, shortened: as §2
Hepatitis C virus [15] = test: Antiviral activity against Hepatitis C virus genotype 1b harboring Y93H NS5A mutation transfected in human HuH7 cells after 72 hrs by luciferase assay; assay type: functional, cell-based, Hepacivirus hominis; settings: Huh-7, 72 h; procedure, shortened: as §3
Hepatitis C virus [16] = test: Antiviral activity against Hepatitis C virus genotype 1b Con 1 infected in human HuH7 cells at 20 nM after 72 hrs by luciferase assay in presence of 120 nM sofobuvir; assay type: functional, Hepacivirus hominis, Huh-7; procedure, shortened: as §1
Hepatitis C virus [17] = test: Antiviral activity against Hepatitis C virus genotype 1b Con 1 infected in human HuH7 cells at 160 nM after 72 hrs by luciferase assay in presence of 12 nM simeprevir; assay type: functional, Hepacivirus hominis, Huh-7; procedure, shortened: as §1
Hepatitis C virus [18] = test: Antiviral activity against Hepatitis C virus genotype 1b Con 1 infected in human HuH7 cells at 10 nM after 72 hrs by luciferase assay in presence of 6 nM simeprevir; assay type: functional, Hepacivirus hominis, Huh-7; procedure, shortened: as §1
[19] = Cytotoxicity against human HuH7 cells assessed as cell proliferation by cell titer assay; assay type: cell-based, Huh-7
Procedure, shortened: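 Huh-7 cells carrying GT1b Con1 bicistronic replicon seeded at 8000 cells/well; compound added at 0.5% DMSO final, 37°C for 72 h. Proliferation read with CellTiter-Fluor reagent per manufacturer; CC50 fitted from concentration-response, average of at least two independent determinations.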

Hepatitis C virus [20] = test: Antiviral activity against Hepatitis C virus genotype 1b Con 1 infected in human HuH7 cells at 5 nM after 72 hrs by luciferase assay in presence of 10 uM clemizole; assay type: functional, Hepacivirus hominis, Huh-7; procedure, shortened: as §2
Hepatitis C virus [21] = test: Antiviral activity against Hepatitis C virus genotype 1b harboring Q26R mutation transfected in human HuH7 cells after 72 hrs by luciferase assay; assay type: functional, cell-based, Hepacivirus hominis; settings: Huh-7, 72 h; procedure, shortened: as §3
Hepatitis C virus [22] = test: Antiviral activity against Hepatitis C virus genotype 1b Con 1 infected in human HuH7 cells at 160 nM after 72 hrs by luciferase assay in presence of 15 uM clemizole; assay type: functional, Hepacivirus hominis, Huh-7; procedure, shortened: as §1
Hepatitis C virus [23] = test: Antiviral activity against Hepatitis C virus genotype 1b Con 1 infected in human HuH7 cells at 160 nM after 72 hrs by luciferase assay in presence of 2160 nM sofobuvir; assay type: functional, Hepacivirus hominis, Huh-7; procedure, shortened: as §1
Hepatitis C virus [24] = test: Antiviral activity against Hepatitis C virus genotype 1b Con 1 infected in human HuH7 cells at 80 nM after 72 hrs by luciferase assay in presence of 12.5 uM clemizole; assay type: functional, Hepacivirus hominis, Huh-7; procedure, shortened: as §2
Hepatitis C virus [25] = test: Antiviral activity against Hepatitis C virus genotype 1b Con 1 infected in human HuH7 cells at 160 nM after 72 hrs by luciferase assay in presence of 5 uM clemizole; assay type: functional, Hepacivirus hominis, Huh-7; procedure, shortened: as §1
Hepatitis C virus [26] = test: Antiviral activity against Hepatitis C virus genotype 1b Con 1 infected in human HuH7 cells at 2.5 nM after 72 hrs by luciferase assay in presence of 6 nM simeprevir; assay type: functional, Hepacivirus hominis, Huh-7; procedure, shortened: as §1

O=C(c1nc2scc(C3CC3)n2c1Cl)N1CCN(C2CCCC2)C(=O)C1
CI (Hepatitis C virus [1]): 0.65
CI (Hepatitis C virus [2]): 0.94
CI (Hepatitis C virus [3]): 0.76
CI (Hepatitis C virus [4]): 0.7
CI (Hepatitis C virus [5]): 0.98
CI (Hepatitis C virus [6]): 1.17
EC50 (Hepatitis C virus [7]): 8 nM
CI (Hepatitis C virus [8]): 0.74
CI (Hepatitis C virus [9]): 0.78
CI (Hepatitis C virus [10]): 0.56
CI (Hepatitis C virus [11]): 0.68
CI (Hepatitis C virus [12]): 0.81
CI (Hepatitis C virus [13]): 1.22
CI (Hepatitis C virus [14]): 0.57
EC50 (Hepatitis C virus [15]): 14 nM
CI (Hepatitis C virus [16]): 0.63
CI (Hepatitis C virus [17]): 0.47
CI (Hepatitis C virus [18]): 0.54
CC50 [19]: > 10000 nM
CI (Hepatitis C virus [20]): 0.75
EC50 (Hepatitis C virus [21]): 350 nM
CI (Hepatitis C virus [22]): 1.45
CI (Hepatitis C virus [23]): 0.3
CI (Hepatitis C virus [24]): 0.95
CI (Hepatitis C virus [25]): 1.84
CI (Hepatitis C virus [26]): 0.59
